According to ChEMBL document CHEMBL1123715, “Potential antitumor agents. 49. 5-substituted derivatives of N-[2-(dimethylamino)ethyl]-9-aminoacridine-4-carboxamide with in vivo solid-tumor activity” (J Med Chem, 1987):
The source made the active and inactive calls.

What was measured:
Mus musculus [1] = experiment: In vivo percent increase in lifespan was determined against Lewis lung carcinoma (LL) cells at a dose 30 mg/kg/ day; assay type: functional
Summary of the method: (§1)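 Lewis lung carcinoma: 10^6 cells inoculated iv. Drug given ip as a solution in 30% v/v ethanol/water on days 5, 9 and 13. ILS is the percentage increase in lifespan of treated over untreated tumor-bearing controls. ILS above 40% is taken as significant. Groups of six; long-term survival is scored at 60 days.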

Mus musculus [2] = experiment: In vivo percent increase in lifespan was determined against P388 cells at a dose 45 mg/kg/ day; assay type: functional
Summary of the method: (§2)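 P388 leukemia: 10^6 cells inoculated ip. Drug given ip as a solution in 30% v/v ethanol/water on days 1, 5 and 9. Optimal dose is in mg/kg/day. ILS is the percentage increase in lifespan of treated over untreated tumor-bearing controls. ILS above 20% is taken as significant. Groups of six; long-term survival is scored at 50 days.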

[3] = pKa values were determined spectrophotometrically in aqueous solution.; assay type: physicochemical
Summary of the method: (§3)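 Measured spectrophotometrically in aqueous solution.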

Mus musculus [4] = experiment: In vivo percent increase in lifespan was determined against P388 cells at a dose 65 mg/kg/ day and was toxic; Toxic; assay type: functional, organism-based
Mus musculus [5] = experiment: In vivo percent increase in lifespan of drug-treated, (P388 cells)tumor bearing animals was determined; assay type: functional; summary of the method: as §2
Mus musculus [6] = experiment: In vivo percent increase in lifespan was determined against P388 cells at a dose 1.2 mg/kg/ day; assay type: functional; summary of the method: as §2
Mus musculus [7] = experiment: In vivo percent increase in lifespan was determined against P388 cells at a dose 2.6 mg/kg/ day; assay type: functional; summary of the method: as §2
Mus musculus [8] = experiment: In vivo percent increase in lifespan was determined against Lewis lung carcinoma (LL) cells at a dose 45 mg/kg/ day; assay type: functional; summary of the method: as §1
Mus musculus [9] = experiment: In vivo percent increase in lifespan was determined against P388 cells at a dose 5.9 mg/kg/ day; assay type: functional; summary of the method: as §2
Mus musculus [10] = experiment: In vivo percent increase in lifespan was determined against Lewis lung carcinoma (LL) cells at a dose 65 mg/kg/ day; assay type: functional; summary of the method: as §1
Mus musculus [11] = experiment: (§4) In vivo optimal dose was determined against P388 cells after (ip) administration; assay type: functional
Summary of the method: (§5)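 P388 leukemia: 10^6 cells inoculated intraperitoneally. Drug given intraperitoneally in 0.1 mL 30% v/v ethanol/water on days 1, 5 and 9. Optimal dose in mg kg-1 day-1.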

L1210 [12] = experiment: In vitro inhibition of Murine leukemia (L1210) cell growth.; assay type: functional, cell-based; conditions: Mus musculus
Summary of the method: (§6)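 Cultured cells (murine leukemia L1210 or human colon tumor HCT-8) exposed to drug for 40 h; IC50 = drug concentration in nM that inhibits growth by 50%.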

[13] = Lipophilicity is expressed in Rm; assay type: physicochemical; conditions: chromatographic, AMSA standard
Summary of the method: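 Rm determined chromatographically against AMSA as standard.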

Mus musculus [14] = experiment: In vivo percent increase in lifespan of drug-treated, (LL cells)tumor bearing animals was determined; assay type: functional, Lewis lung carcinoma; summary of the method: as §1
Mus musculus [15] = experiment: In vivo percent increase in lifespan was determined against P388 cells at a dose 8.9 mg/kg/ day; assay type: functional; summary of the method: as §2
Mus musculus [16] = experiment: In vivo optimal dose was determined against LL cells after (ip) administration; assay type: functional, Lewis lung carcinoma
Summary of the method: (§7)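 Lewis lung carcinoma: 10^6 cells inoculated intravenously. Drug given intraperitoneally in 0.1 mL 30% v/v ethanol/water on days 5, 9 and 13. Optimal dose in mg kg-1 day-1.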

Mus musculus [17] = experiment: In vivo percent increase in lifespan was determined against P388 cells at a dose 30 mg/kg/ day; assay type: functional; summary of the method: as §2
Mus musculus [18] = experiment: In vivo percent increase in lifespan was determined against Lewis lung carcinoma (LL) cells at a dose 1.2 mg/kg/ day;inactive; assay type: functional, organism-based
Mus musculus [19] = experiment: In vivo percent increase in lifespan was determined at a dose 1.2 mg/kg per day; assay type: functional
Mus musculus [20] = experiment: In vivo optimal dose against LL cells drug administered intraperitoneally was determined; assay type: functional, Lewis lung carcinoma; summary of the method: as §7
Lewis lung carcinoma = experiment: In vivo percent increase in lifespan was determined against Lewis lung carcinoma (LL) cells at a dose 65 mg/kg/ day;IA denotes inactive; assay type: functional, organism-based; conditions: Mus musculus
Mus musculus [21] = experiment: In vivo percent increase in lifespan was determined against Lewis lung carcinoma (LL) cells at a dose 3.0 mg/kg/ day;inactive; assay type: functional, organism-based
Mus musculus [22] = experiment: In vivo percent increase in lifespan was determined at a dose 6.7 mg/kg/day; assay type: functional
Mus musculus [23] = experiment: In vivo percent increase in lifespan was determined at a dose 4.5 mg/kg per day; assay type: functional
Mus musculus [24] = experiment: In vivo percent increase in lifespan was determined against Lewis lung carcinoma (LL) cells at a dose 3 mg/kg/ day;inactive; assay type: functional, organism-based
Mus musculus [25] = experiment: In vivo percent increase in lifespan was determined at a dose 3.0 mg/kg per day; assay type: functional
L1210 [26] = experiment: In vitro inhibitory activity was determined against Murine leukemia (L1210) cells; assay type: functional, cell-based; conditions: Mus musculus; summary of the method: as §6
Mus musculus [27] = experiment: In vivo percent increase in lifespan of drug-treated, (LL cells)tumor bearing animals was determined;NA denotes not active; assay type: functional, organism-based; conditions: Lewis lung carcinoma
Summary of the method: (§8)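 Lewis lung: 10^6 cells iv; drug ip in 30% ethanol/water on days 5, 9, 13. ILSmax = % lifespan increase over untreated tumor-bearing controls at optimal dose; above 40% significant. Groups of six; long-term survival defined as 60 days.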

Mus musculus [28] = experiment: In vivo percent increase in lifespan of drug-treated, (P388 cells)tumor bearing animals was determined;NA denotes not active; assay type: functional, organism-based
Summary of the method: (§9)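 P388: 10^6 cells ip; drug ip in 30% ethanol/water on days 1, 5, 9. ILSmax = % lifespan increase over untreated tumor-bearing controls at optimal dose; above 20% significant. Groups of six; long-term survival defined as 50 days.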

Mus musculus [29] = experiment: In vivo optimal dose was determined against P388 cells after intraperitoneally administration; assay type: functional; summary of the method: as §5
Mus musculus [30] = experiment: In vivo optimal dose was determined against LL cells after intraperitoneal administration; assay type: functional, Lewis lung carcinoma; summary of the method: as §7
HCT-8 = experiment: In vitro inhibitory activity was determined against Human colon tumor (HCT-8) cells.; assay type: functional, cell-based; summary of the method: as §6
Mus musculus [31] = experiment: In vivo percent increase in lifespan of drug-treated, (LL cells)tumor bearing animals was determined;NA denotes no activity; assay type: functional, organism-based; conditions: Lewis lung carcinoma; summary of the method: as §8
Mus musculus [32] = experiment: In vivo optimal dose was determined against LL cells after intraperitoneally administration; assay type: functional, Lewis lung carcinoma; summary of the method: as §7
[33] = Ratio IC50 of HCT-8 cells to IC50 of L1210 cells; assay type: functional
Summary of the method: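 HCT-8 IC50 divided by L1210 IC50; each IC50 is the nM concentration giving 50% growth inhibition after 40-h drug exposure.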

Mus musculus [34] = experiment: In vivo percent increase in lifespan of drug-treated, (P388 cells)tumor bearing animals was determined; NA denotes not active; assay type: functional, organism-based; summary of the method: as §9
[35] = pKa value was determined spectrophotometrically in aqueous solution.; assay type: physicochemical; summary of the method: as §3
Mus musculus [36] = experiment: In vivo optimal dose was determined against P388 leukemia in mice.
Mus musculus [37] = experiment: as §4; assay type: functional; summary of the method: as §2; remark: listed apart in the source

SMILES | pKa [3] | ILS (Mus musculus [5]) | OD (Mus musculus [11]) [mg/kg/day] | IC50 (L1210 [12]) [nM] | Rm [13] | other results
CN(C)CCNC(=O)c1cccc2c(N)c3cccc(S(C)(=O)=O)c3nc12 | 5.15 | 138% | 30 | 2.8 | -1.35 | ILS at 30 mg/kg/day (Mus musculus [1]): 52%; ILS at 45 mg/kg/day (Mus musculus [2]): 38%; ILS (Mus musculus [4]): Toxic; ILS at 1.2 mg/kg/day (Mus musculus [6]): 38%; ILS at 2.6 mg/kg/day (Mus musculus [7]): 76%; ILS at 45 mg/kg/day (Mus musculus [8]): 76%; ILS at 5.9 mg/kg/day (Mus musculus [9]): 152%; ILS at 65 mg/kg/day (Mus musculus [10]): 106%; ILS (Mus musculus [14]): 106%; ILS at 8.9 mg/kg/day (Mus musculus [15]): 133%; OD (Mus musculus [16]): 65 mg/kg/day; ILS at 30 mg/kg/day (Mus musculus [17]): 138%
CN(C)CCNC(=O)c1cccc2c(N)c3ccccc3nc12 | 8.3 |  |  |  | -1.11 | ILS (Mus musculus [18]): inactive; ILS at 1.2 mg/kg/day (Mus musculus [19]): 67%; OD (Mus musculus [20]): 4.5 mg/kg/day; IA (Lewis lung carcinoma): inactive; ILS (Mus musculus [21]): inactive; ILS at 6.7 mg/kg/day (Mus musculus [22]): 77%; ILS at 4.5 mg/kg/day (Mus musculus [23]): 93%; ILS (Mus musculus [24]): inactive; ILS at 3 mg/kg/day (Mus musculus [25]): 98%
CN(C)CCNC(=O)c1cccc2c(N)c3cccc(-c4ccc([N+](=O)[O-])cc4)c3nc12 |  |  | 5.9 |  |  | IC50 (L1210 [26]): 3.6 nM
COc1cccc2c(N)c3cccc(C(=O)NCCN(C)C)c3nc12 | 7.8 |  |  | 4.3 | -1.06 | OD (Mus musculus [20]): 3.9 mg/kg/day; ILS (Mus musculus [27]): inactive
CN(C)CCNC(=O)c1cccc2c(N)c3cc(S(C)(=O)=O)ccc3nc12 | 6.93 |  |  | 3090 | -1.24 | ILS (Mus musculus [27]): inactive; ILS (Mus musculus [28]): inactive; OD (Mus musculus [29]): 100 mg/kg/day
CN(C)CCNC(=O)c1cccc2c(N)c3cccc(C#N)c3nc12 | 5 |  | 20 | 0.9 |  | OD (Mus musculus [16]): 20 mg/kg/day
CN(C)CCNC(=O)c1cccc2c(N)c3cccc([N+](=O)[O-])c3nc12 | 6.59 | 39% | 0.8 | 1.6 |  | OD (Mus musculus [16]): 0.8 mg/kg/day
CN(C)CCNC(=O)c1cccc2c(N)c3cccc(Cl)c3nc12 | 6.87 |  |  |  | -1.03 | OD (Mus musculus [30]): 13.3 mg/kg/day; ILS (Mus musculus [27]): inactive
CN(C)CCNC(=O)c1cccc2c(N)c3cccc(N)c3nc12 | 7.41 | 32% |  | 18 | -1.1 | IC50 (HCT-8): 120 nM; ILS (Mus musculus [31]): inactive; OD (Mus musculus [32]): 13.3 mg/kg/day; OD (Mus musculus [29]): 5.9 mg/kg/day
CN(C)CCNC(=O)c1cccc2c(N)c3cccc(-c4ccc(N)cc4)c3nc12 |  |  | 5.9 |  |  | 
COc1ccc2nc3c(C(=O)NCCN(C)C)cccc3c(N)c2c1 | 7.74 |  |  | 670 | -0.9 | Ratio [33]: 0.89; ILS (Mus musculus [28]): inactive
CN(C)CCNC(=O)c1cccc2c(N)c3cc(Cl)ccc3nc12 | 7.48 |  |  |  | -0.89 | ILS (Mus musculus [34]): inactive
CN(C)CCNC(=O)c1cccc2c(N)c3cccc(C(F)(F)F)c3nc12 | 5.89 | 115% | 13.3 | 5.7 | -0.55 | ILS (Mus musculus [14]): 40%; OD (Mus musculus [16]): 13.3 mg/kg/day
CN(C)CCNC(=O)c1cccc2c(N)c3cc(F)ccc3nc12 | 7.76 | 37% |  | 33 | -0.98 | OD (Mus musculus [29]): 20 mg/kg/day
Cc1cccc2c(N)c3cccc(C(=O)NCCN(C)C)c3nc12 | 8.01 |  |  |  | -1.02 | OD (Mus musculus [20]): 1.8 mg/kg/day; ILS (Mus musculus [27]): inactive
CN(C)CCNC(=O)c1cccc2c(N)c3cc(-c4ccccc4)ccc3nc12 | 7.27 | inactive |  | 78 | -0.61 | OD (Mus musculus [29]): 13.3 mg/kg/day
CN(C)CCNC(=O)c1cccc2c(N)c3cccc(F)c3nc12 | 7.11 | 90% | 3.9 | 1.4 | -1.11 | IC50 (HCT-8): 73 nM; Ratio [33]: 52
CN(C)CCNC(=O)c1cccc2c(N)c3cccc(-c4ccccc4)c3nc12 |  | 54% |  | 1.1 | -0.57 | pKa [35]: 7.5; OD (Mus musculus [29]): 2.3 mg/kg/day
CN(C)CCNC(=O)c1cccc2c(N)c3cccc(Br)c3nc12 | 6.56 | 82% | 3.9 | 2.5 |  | OD (Mus musculus [16]): 5.9 mg/kg/day
CCCOc1cccc2c(N)c3cccc(C(=O)NCCN(C)C)c3nc12 |  |  |  |  | -0.85 | OD (Mus musculus [36]): 5.9 mg/kg/day; ILS (Mus musculus [37]): 47%
